Screening data deposited in PubChem by several laboratories.
p97 ATPase inh: inhibitors of human p97 ATPase, primary screen, biochemical. recombinant p97 ATPase, Kinase-Glo ATP luminescence, 3 h. 0.42% of 220,000 active. inhibition, % at 8 µM; in the data active means inhibition above about 15%
Runt-SMMHC FRET: inhibitors of RUNX1 Runt–CBFb-SMMHC binding, primary screen, biochemical, FRET, Cerulean-Runt, Venus-CBFb-SMMHC, uHTS; Runt-related transcription factor 1 (Homo sapiens) + Core-binding factor subunit beta …; Cerulean-Runt/Venus-CBFb-SMMHC FRET ratio 530/480, 1 h; inhibition, % at 20 µM; 0.74% of 220,000 active;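 active means mean inhibition across duplicate retests at 20 µM reaching about 50%, limit read from the data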;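 further: inhibitors lower the FRET ratio by blocking Runt binding to CBFb-SMMHC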
Target sequence (Q01196 whole entry, looked up): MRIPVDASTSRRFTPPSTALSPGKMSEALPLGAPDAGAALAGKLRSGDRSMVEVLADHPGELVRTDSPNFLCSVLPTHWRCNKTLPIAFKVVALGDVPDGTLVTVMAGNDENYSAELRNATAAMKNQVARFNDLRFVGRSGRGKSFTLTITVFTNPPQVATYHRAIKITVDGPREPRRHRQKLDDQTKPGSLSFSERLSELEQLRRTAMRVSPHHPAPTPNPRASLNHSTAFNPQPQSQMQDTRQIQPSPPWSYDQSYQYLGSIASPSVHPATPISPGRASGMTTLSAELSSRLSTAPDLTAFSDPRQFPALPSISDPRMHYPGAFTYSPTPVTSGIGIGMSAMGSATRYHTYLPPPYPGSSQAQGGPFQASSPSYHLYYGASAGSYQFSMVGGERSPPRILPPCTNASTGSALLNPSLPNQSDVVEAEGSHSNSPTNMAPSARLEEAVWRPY
Target sequence (Q13951 whole entry, looked up): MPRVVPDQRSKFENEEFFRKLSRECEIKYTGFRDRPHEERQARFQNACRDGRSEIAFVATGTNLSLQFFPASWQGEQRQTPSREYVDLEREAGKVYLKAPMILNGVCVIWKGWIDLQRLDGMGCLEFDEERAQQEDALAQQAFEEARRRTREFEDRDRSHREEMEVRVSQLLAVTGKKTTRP
Hck-Nef inh: inhibitors of Nef-activated human Hck kinase, primary screen, biochemical, Z-Lyte FRET, 384-well, Hck-YEEI. Tyrosine-protein kinase HCK (Homo sapiens), P08631. Recombinant Hck-YEEI plus Nef, Z-Lyte FRET kinase assay. inhibition, % at 20 µM. 0.68% of 220,000 active. AID 463187, 2010;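 active means Hck-Nef kinase inhibition above about 50%, limit read from the data; inactive means inhibition below that limit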
Runt-CBFb FRET: inhibitors of RUNX1 Runt–CBFb binding, primary screen, biochemical, FRET, Cerulean-Runt, Venus-CBFb, uHTS | inhibition, % at 20 µM | AID 1496, 2009 | Cerulean-Runt/Venus-CBFb FRET ratio 530/480, 1 h | Runt-related transcription factor 1 (Homo sapiens) + Core-binding factor subunit beta … | 0.46% of 220,000 active;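 active means inhibition over about 50% at 20 µM in the single-dose screen, limit read from the data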
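test system = Cerulean-tagged RUNX1 Runt domain (FRET donor) fusion protein | reagent = Venus-CBFb binding partner, 100 nM | incubation = protein complex preformed 1 h, compound exposure 1 h, room temperature, dark | detection = FRET fluorescence | read-out basis = loss of energy transfer signal | controls = 5 µM unlabeled CBFb as full-inhibition high control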
TbHK1 inh: Trypanosoma brucei hexokinase 1 inhibitors, primary screen, biochemical, G6PDH-coupled NADH absorbance, MLSCN library | hexokinase 1 [Trypanosoma brucei] | recombinant TbHK1, G6PDH-coupled NADH A340 | inhibition, % at 10 µM | 0.11% of 220,000 active;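 active means inhibition of 50% or more in the single-dose primary screen; inactive means inhibition below 50%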
RanGTP-Impb inh: inhibitors of RanGTP-importin-beta interaction, primary screen, biochemical, FRET, CFP-Ran, YFP-importin-beta, homogeneous; Ran GTPase (GTP-bound) - importin-beta complex; cell-free CFP-Ran/YFP-importin-beta FRET ratio; inhibition, % (concentration not given with the values); 1.1% of 300,000 active;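 active means more than half of the replicate wells show a fall in the fluorescence ratio signal beyond about 16%, limit read from the data, passing the limit was not always enough; inconclusive means exactly half of the replicate wells pass the set limit; inactive means fewer than half of replicates pass the limit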
p97 inh conf: p97 ATPase inhibitors, retest, confirmation, biochemical; shares compounds with p97 ATPase inh; recombinant p97 ATPase, Kinase-Glo ATP luminescence; inhibition, % at 8 µM; 44% of 760 active;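 active means percent inhibition of p97 ATPase above a set limit, the primary screen's mean plus 3 SD, cut at about 15% in these data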
Numbers stand for hits; n = inactive; u = inconclusive; x = no result given; ! = not confirmed by another sample. Rows were chosen to be rich in hits. Some 2.1% of all compounds tested hit in one or more screens of this group.

SMILES | p97 ATPase inh | Runt-SMMHC FRET | Hck-Nef inh | Runt-CBFb FRET | TbHK1 inh | RanGTP-Impb inh | p97 inh conf
COc1ccc(CN2CCN(C3CCC3)CC2CCO)cc1C (stereo unspecified) | x | x | x | x | x | n | x
COc1cccc(Nc2nc(N)nc(CCl)n2)c1 | 18 | n | n | n | n | n | 17
N#Cc1c(NC(=O)c2ccccc2Cl)n(Cc2ccccc2)c2nc3ccccc3nc12 | 38 | 111 | n | n | n | x | 47
C=C1C2(C(=O)Nc3nccs3)CCC(C2)C1(C)C (stereo unspecified) | 37 | n | n | n | n | n | n
C=CCc1ccccc1OCC(O)CN1CCN(Cc2ccc3c(c2)OCO3)CC1 (stereo unspecified) | 16! | n | n | n | n | n | n
O=C(CCc1nc2cccnc2n1Cc1ccccc1)NCCc1ccc(Cl)cc1 | n | n | n | n | n | n | x
O=C(Nc1ccc(Nc2ccncc2)cc1)c1ccc(Nc2ccnc3ccc([N+](=O)[O-])cc23)cc1 | 34 | 57 | n | n | n | n | 24
Cc1cc(OC(=O)c2ccc(S(=O)(=O)N3CCCCC3)cc2)c([N+](=O)[O-])c(=O)[nH]1 | 15 | n | n | n | n | n | n
COCC1CCCCN1Cc1cn[nH]c1-c1ccc2cc(OC)ccc2c1 (stereo unspecified) | 17 | n | n | n | n | x | n
N#Cc1c(-c2ccco2)cc(-c2ccccc2)[nH]c1=O | 22 | n | n | n | n | n | n
COc1ccc(C2Oc3ccccc3C3=C2C(c2cccs2)n2ncnc2N3)cc1 (stereo unspecified) | n | n | n | n | n | n | x
Cc1ccc(N(NC(=O)C(O)(c2ccccc2)c2ccccc2)C(=O)CCl)cc1 | n | n | n | n | n | n | x
CCOc1ccccc1NC(=O)c1cc(C(=O)c2cc(Br)ccc2O)coc1=N | 25 | n | n | n | n | x | 34
O=C(NNC(=O)c1cc2cc(Br)ccc2oc1=O)c1ccc(O)cc1O | 19 | n | n | n | n | n | 24
COc1ccc(NC(=O)C(Cl)=C(Cl)Cl)cn1 | 28 | n | n | n | n | n | 35
Cc1onc(-c2ccc(Cl)cc2Cl)c1C(=O)/C=C/N(C)C | n | n | n | n | n | n | x
Cc1ccc(NC(=O)OCCNC(=O)OC(C)C)cc1 | n | n | n | x | n | u | x
CCc1ccc2[nH]c(O)c(N=Nc3nc(-c4ccccc4)cs3)c2c1 | n | n | n | n | n | n | x
COc1ccc(S(=O)(=O)N2CCOCC2)cc1NC(=O)CCc1c[nH]c2ccccc12 | n | n | n | n | n | n | x
Nc1c(C(=O)NCc2ccco2)c2nc3ccccc3nc2n1CCc1ccccc1 | 18 | 76 | n | n | n | 56 | n
S=C1NC2=C(CCC/C2=C\c2ccc(Cl)cc2)C(c2ccc(Cl)cc2)N1 (stereo unspecified) | 18 | n | n | n | n | n | n
COc1ccc(N(/N=C2\Sc3ccccc3C2=O)C(C)=O)cc1 | 22 | n | n | n | n | x | 21
Nc1nc(N2CCOCC2)n[nH]1 | 17 | n | n | n | n | x | n
CC(/C=N/n1c(-c2ccco2)n[nH]c1=S)=C\c1ccccc1 | n | n | n | n | n | n | x
O=C(CCN1C(=O)[C@@H]2Cc3ccccc3CN2C1=O)NCc1ccc(Cl)cc1 | x | x | x | x | x | n | x
SMILES | p97 ATPase inh | Runt-SMMHC FRET | Hck-Nef inh | Runt-CBFb FRET | TbHK1 inh | RanGTP-Impb inh | p97 inh conf
O=C(CCl)Nc1cccc(-c2cnc3ccccc3n2)c1 | 18 | n | n | n | n | n | 35
Cc1ccc(Cn2c(=N)c(C(=O)NC3CCCC3)cc3c(=O)n4ccccc4nc32)cc1 | x | x | x | x | x | n | x
O=C(O)C(c1ccccc1)c1ccccc1 | x | x | x | x | x | n | x
COC(=O)C1=CN(c2cccc(Cl)c2)C=C(C(=O)OC)C1c1cccc(OC)c1 | x | x | x | x | x | n | x
N#Cc1c2c(c(NCc3ccco3)n3c1nc1ccccc13)CCC2 | n | x | n | n | n | n | x
C/C(CCc1ccccc1)=N/NC(=O)C(=O)NCc1ccccc1 | n | n | n | n | n | n | x
N#C/C(=C\c1ccc(-c2ccccc2Cl)o1)C(=O)Nc1nc2ccccc2s1 | n | n | n | n | n | n | x
COc1ccc(OC)c(Nc2nc(N)nc(CCl)n2)c1 | 25 | n | n | n | n | n | 25
CCC(CNc1cc(OC)cc2cccnc12)NC1CCCCC1 (stereo unspecified) | 24 | n | n | n | n | n | n
COc1ccc(N2CSC3=C(C#N)C(c4ccc(OC)c(OC)c4)CC(=O)N3C2)c(OC)c1 (stereo unspecified) | n | n | n | n | n | n | x
CCCCn1c(NC(=O)c2ccccc2Cl)c(C#N)c2nc3ccccc3nc21 | 29 | 60 | n | 84 | n | n | 40
CCC1Oc2ccc(C)cc2N(CC(=O)NCc2cccc(OC)c2)C1=O (stereo unspecified) | n | n | n | n | n | n | x
O=C(Nc1ccccc1)Nc1ccno1 | n | n | n | n | n | n | x
Cc1[nH]n(-c2ccccc2)c(=O)c1/C=C1\C=NN=C1c1ccccc1 | 18 | n | n | n | n | n | 17
Cc1ccccc1CN1C2=NCCCN2c2ccccc21 | 15 | n | n | n | n | n | n
COc1ccc2nc(C)cc(SCC(=O)NNC(=O)COc3ccccc3)c2c1 | 15 | n | n | n | n | n | n
O=C(/C=C/c1ccco1)Nc1cc(Cl)ccc1C(=O)O | n | n | n | n | n | n | x
COc1cc(C(=O)c2nccc3cc(OC)c(OC)cc23)c([N+](=O)[O-])cc1OC | 30 | n | n | n | n | n | 25
Cc1cc2c(N)cccc2nn1 | 32 | n | n | n | n | n | n
CCOC(=O)c1c(N)n(-c2ccc(N)cc2)c2nc3ccccc3nc12 | n | n | n | n | n | n | x
O=C(NCc1ccco1)c1sc(=S)n2c1[nH]c(=O)c1ccccc12 | 15 | n | n | n | n | n | 25
CC(=O)c1cc2c(O)c(O)ccc2o1 | n | n | n | n | n | n | x
Cc1cc2n(n1)SC(Nc1ccc(F)c(Cl)c1)N2 (stereo unspecified) | n | n | n | n | n | n | x
